Assay results reported in ChEMBL document CHEMBL4825662 (J Med Chem, 2021).
Values after ≈ are worked out from the molar mass of the structure shown.

What was measured:
Human orthopneumovirus [1] = assay: Antiviral activity against Respiratory syncytial virus A Memphis 37b infected in human assessed as reduction in mean AUC of viral load at 350 mg administered twice daily administered for 5 days by cell-based infectivity assay; assay type: functional; set-up: scale not given: the % may be the effect or the level left; details: time 5 day
Procedure, shortened: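 Healthy adult volunteers aged 18–45 with low serum pre-existing RSV-specific antibodies were challenged on day zero with about 4 log10 PFU of RSV-A Memphis 37b. Subjects were randomized into 3 equal groups: 200 mg, 350 mg or placebo twice daily for 5 days, begun after infection was confirmed. Viral load in nasal wash was measured by RT-qPCR or by cell-based infectivity assay, and AUC was compared with placebo.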

[2] = Half life in CD1 mouse at 10 mg/kg, po measured after 0.083 to 24 hrs by UHPLC-TOF method; assay type: ADME, organism-based; details: in vivo, time 0.083-24 hrs
[3] = Tmax in Sprague-Dawley rat at 50 mg/kg, po measured after 0.02 to 24 hrs by UHPLC-TOF method; assay type: ADME, organism-based; details: in vivo, time 0.02-24 hrs
[4] = test system: Respiratory syncytial virus; assay: Antiviral activity against Respiratory syncytial virus Memphis 37b infected in human HEp2 cells assessed as drug resistance by measuring fold change in EC50 treated over 10 serial passages by plaque assay relative to control; assay type: functional, HEp-2
[5] = Protein binding in dog plasma assessed as unbound fraction at 5 uM by LC-MS/MS analysis based equilibrium dialysis method; assay type: ADME, cell-free, Canis lupus familiaris
[6] = Half life in Beagle dog at 0.3 mg/kg, iv measured after 0.03 to 24 hrs by UHPLC-TOF method; assay type: ADME, organism-based, Canis lupus familiaris; details: in vivo, time 0.03-24 hrs
Procedure, shortened: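 Dogs dosed IV as a suspension of amorphous solid. Serial blood at 2, 5, 15 min and 1, 2, 4, 8, 12, 24 h into heparinized tubes, centrifuged at 4 °C for 10 min at 3000g. Plasma snap-frozen and stored at −20 °C, then analysed by UHPLC-TOF.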

[7] = Half life in Sprague-Dawley rat at 10 mg/kg, po measured after 0.25 to 24 hrs by UHPLC-TOF method; assay type: ADME, organism-based; details: in vivo, time 0.25-24 hrs
[8] = Cmax in Sprague-Dawley rat at 50 mg/kg, po measured after 0.02 to 24 hrs by UHPLC-TOF method; assay type: ADME, organism-based; set-up: route oral, dose 50 mg/kg, time 0.02-24 hrs; details: in vivo
[9] = Cardiotoxicity in guinea pig assessed as effect on QT interval; assay type: toxicity, Cavia porcellus
[10] = Cmax in CD1 mouse at 10 mg/kg, po measured after 0.083 to 24 hrs by UHPLC-TOF method; assay type: ADME, organism-based; set-up: route oral, time 0.083-24 hrs, dose 10 mg/kg; details: in vivo
[11] = Half life in rat hepatocytes at 3 uM measured up to 60 mins by LC-MS/MS analysis; assay type: ADME, cell-based, Hepatocyte
[12] = Tmax in Sprague-Dawley rat at 10 mg/kg, po measured after 0.02 to 24 hrs by UHPLC-TOF method; assay type: ADME, organism-based; details: in vivo, 10 mg/kg, time 0.02-24 hrs
[13] = Oral bioavailability in Sprague-Dawley rat at 10 mg/kg administered via gavage measured after 0.02 to 24 hrs by tandem liquid chromatography/mass spectrometry; assay type: ADME, organism-based; details: in vivo, time 0.02-24 hrs
Procedure, shortened: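 Male Sprague–Dawley rats (200–250 g), 3 per route. IV bolus at 1 mg/kg, 1 mg/mL in 40:60 dimethylacetamide/saline; oral gavage at 5 or 10 mg/kg, 5 mg/mL in 1% methyl cellulose, 0.1% Tween 80 in water. Serial blood at 0.02–24 h (ten points) into heparin, spun at 4 °C, plasma frozen; acetonitrile protein precipitation, ESI LC-MS/MS with matrix curve and internal standards.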

Human orthopneumovirus [14] = assay: Antiviral activity against Respiratory syncytial virus A2 infected in Balb/C mouse assessed as reduction in viral titers in lung homogenates at 1 mg/kg, po treated 2 hrs prior to viral infection followed by compound redosing at 24 hrs and measured after 5 days post infection by plaque assay relative to control; assay type: functional, human respiratory syncytial virus; set-up: scale not given: the % may be the effect or the level left
Procedure, shortened: (§1)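 Female Balb/C mice aged 7–8 weeks, 6 per group, received two oral doses 2 h before and 24 h after intranasal inoculation with 5 × 10⁶ pfu of RSV A2. Mice were euthanized on day 5. Lung homogenate titers were determined by plaque assay on Vero cells and expressed as a percentage of the control group.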

[15] = Clearance in Sprague-Dawley rat at 1 mg/kg, iv administered […] measured after 0.02 to 24 hrs by tandem liquid chromatography/mass spectrometry; assay type: ADME, organism-based; details: in vivo, time 0.02-24 hrs
Human orthopneumovirus [16] = assay: Antiviral activity against Respiratory syncytial virus A2 infected in Balb/C mouse assessed as reduction in viral titers in lung homogenates at 10 mg/kg, po treated 2 hrs prior to viral infection followed by compound redosing at 24 hrs and measured after 5 days post infection by plaque assay relative to control; assay type: functional, human respiratory syncytial virus; set-up: scale not given: the % may be the effect or the level left; procedure, shortened: as §1
[17] = Thermodynamic solubility in PBS at 1 to 100 uM at pH 7.4 by HPLC-UV method; assay type: physicochemical; details: dose 1-100 µM, read-out: Therm_solubility
[18] = Cmax in Beagle dog at 3 mg/kg, po measured after 0.03 to 24 hrs by UHPLC-TOF method; assay type: ADME, organism-based, Canis lupus familiaris; set-up: route oral, dose 3 mg/kg, time 0.03-24 hrs; details: in vivo
[19] = Intrinsic clearance in Sprague-Dawley rat liver microsomes preincubated followed by NADPH addition and measured up to 45 mins by LC-MS/MS analysis; assay type: ADME, Microsome
[20] = Half life in Sprague-Dawley rat at 1 mg/kg, iv measured after 0.02 to 24 hrs by UHPLC-TOF method; assay type: ADME, organism-based; details: in vivo, time 0.02-24 hrs
[21] = Tmax in CD1 mouse at 10 mg/kg, po measured after 0.083 to 24 hrs by UHPLC-TOF method; assay type: ADME, organism-based; details: in vivo, time 0.083-24 hrs
Procedure, shortened: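 Male CD-1 mice, acclimatized and individually housed, dosed IV and PO as amorphous-solid suspension. Terminal cardiac-puncture blood into heparinized tubes on wet ice, centrifuged at 4 °C within 15 min; plasma snap-frozen at −20 °C. IV arm sampled 2 min–24 h, oral arm 5 min–24 h. Plasma analysed by UHPLC-quadrupole-TOF MS.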

[22] = Intrinsic clearance in human liver microsomes preincubated followed by NADPH addition and measured up to 45 mins by LC-MS/MS analysis; assay type: ADME, Microsome
[23] = Cmax in Sprague-Dawley rat at 10 mg/kg, po measured after 0.02 to 24 hrs by UHPLC-TOF method; assay type: ADME, organism-based; set-up: route oral, dose 10 mg/kg, time 0.02-24 hrs; details: in vivo
[24] = Induction of adverse effect in human infected with Respiratory syncytial virus A Memphis 37b assessed as nausea at 200 to 350 mg administered twice daily administered for 5 days; details: in vivo, 120 h, dose 200-350 mg, time 5 day
Procedure, shortened: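 Challenge study in healthy adults aged 18–45 inoculated with about 4 log10 PFU of RSV-A Memphis 37b. Dosing was 200 or 350 mg twice daily for 5 days after infection was confirmed. Adverse events were monitored daily. ECG, physical examination and urinalysis were done at prespecified time points.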

Human orthopneumovirus [25] = assay: Antiviral activity against Respiratory syncytial virus A2 infected in Balb/C mouse assessed as reduction in viral titers in lung homogenates at 50 mg/kg, po treated 2 hrs prior to viral infection followed by compound redosing at 24 hrs and measured after 5 days post infection by plaque assay relative to control; assay type: functional, human respiratory syncytial virus; set-up: scale not given: the % may be the effect or the level left; procedure, shortened: as §1

NCc1ccc2c(c1)nc(CN1C(=O)C3(CC3)c3ccc(F)cc31)n2CCCC(F)(F)F [SISUNATOVIR]
Activity (Human orthopneumovirus [1]): 68.6% | half-life [2]: 3.1 h | Tmax [3]: 5.3 h | fold change (FC) [4]: 76 | fraction unbound at 5 µM [5]: 0.27 | half-life [6]: 12.3 h | half-life [7]: 9.9 h | Cmax [8]: 475 ng/mL | Activity [9]: Toxic | Cmax [10]: 224 ng/mL | half-life at 3 µM [11]: 1.55 h | Tmax [12]: 2.7 h | bioavailability [13]: 102% | Activity (Human orthopneumovirus [14]): 79% | clearance [15]: 164 mL/min/kg | Activity (Human orthopneumovirus [16]): 92% | solubility thermodynamic [17]: 417 µM (≈ 186 µg/mL) | Cmax [18]: 82.4 ng/mL | Microsomal intrinsic clearance [19]: 17 µL/min | half-life [20]: 1.8 h | Tmax [21]: 2 h | intrinsic clearance (CLint) [22]: 44 µL/min | Cmax [23]: 74.2 ng/mL | Activity [24]: Toxic | Activity (Human orthopneumovirus [25]): 98%
